A short description of series [1]: Dark toxicity in human HeLa cells assessed as reduction in cell survival at 1 uM measured after 24 hrs by CCK8 assay. It counts as cell-based. In short, it runs like this: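 HeLa cells seeded 5×10^3/well, grown 24 h (37°C, 5% CO2), then given conjugate at 1.0 μM (final 1% DMSO) for 24 h. Washed twice with PBS, fresh medium added, kept without light (0 J cm⁻²). WST-8 (CCK-8) read at 450 nm 24 h later. Survival normalized to untreated wells; mean ± SD of six replicates.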

The species entered for a further series is Rattus norvegicus. The series can be described thus: Phototoxicity against rat RGK1 cells assessed as reduction in cell survival at 0.2 to 1 uM pretreated for 24 hrs followed by 16 J/cm2 irradiation with halogen lamp measured after 24 hrs by CCK8 assay. It counts as functional, cell-based. The procedure, abridged:
(§1)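 HeLa, U251 (DMEM, 10% FCS) or RGK cells plated 5×10^3/well and grown 24 h. Conjugate added at 0.1–1 µM (final 1% DMSO) for 24 h. Cells PBS-washed twice, given fresh medium and irradiated with a 100 W halogen lamp (water jacket, λ >500 nm) to 16 J cm⁻². WST-8 absorbance read at 450 nm 24 h later; survival normalized to untreated wells. EC50 for 50% cell death. Mean ± SD of six replicates.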

Series [2] in a line: n-Octanol/water partition co-efficient, log P of the compound by RP-TLC method. It is filed as physicochemical. The procedure, abridged: (§2)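 Log P (n-octanol/water partition) determined by reverse-phase thin-layer chromatography.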
For the next series, the system named is U-251. The series can be described thus: Phototoxicity against human U251 cells assessed as reduction in cell survival at 0.2 to 1 uM pretreated for 24 hrs followed by 16 J/cm2 irradiation with halogen lamp measured after 24 hrs by CCK8 assay. It is filed as functional, cell-based. The procedure, abridged: as §1
The nature of series [3]: Drug uptake in rat RGK1 cells at 2.5 uM measured after 8 to 24 hrs by fluorescence assay. It is filed as ADME, cell-based. The procedure, abridged:
(§3)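 RGK cells (MNNG-induced mutant of rat RGM gastric mucosal line; DMEM/F12 1:1, 10% FCS, antibiotic-antimycotic) plated 2.5×10^6/well for 24 h. Pre-incubated 2 h with or without cytochalasin B (50 µM final), then given 2.5 µM compound in medium with 1% DMSO for 8 or 24 h. PBS-washed twice, lysed in DMSO. Fluorescence read at ex 430/em 650 nm and quantified against per-compound DMSO calibration. Mean ± SD of three replicates.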

The subject of a further series is HeLa. Briefly: Phototoxicity against human HeLa cells assessed as reduction in cell survival up to 1 uM pretreated for 24 hrs followed by 16 J/cm2 irradiation with halogen lamp measured after 24 hrs by CCK8 assay. It is filed as functional, cell-based. In short, it runs like this:
as §1

The nature of series [4]: Lipophilicity, log P of the compound. It is filed as physicochemical. To be noted: octanol/water. The procedure, abridged:
as §2

A short description of series [5]: Drug uptake in rat RGK1 cells at 2.5 uM measured after 8 to 24 hrs in presence of GLUT1 inhibitor cytochalasin B by fluorescence assay. It counts as ADME, cell-based. The procedure, abridged:
as §3

Drawing on ChEMBL document CHEMBL4219108, “Synthesis, photophysical properties, and photodynamic activity of positional isomers of TFPP-glucose conjugates” (Bioorg Med Chem, 2018), this text covers Activity, logP and Drug uptake for 8 compounds.

SMILES strings stand for the structures. The source made the active and inactive calls. The calls are words filed in the database; no cut-off is given here.

Consider `OC[C@H]1OC(Sc2c(F)c(F)c(-c3c4nc(c(-c5c(F)c(F)c(F)c(F)c5F)c5ccc([nH]5)c(-c5c(F)c(F)c(F)c(F)c5F)c5nc(c(-c6c(F)c(F)c(F)c(F)c6F)c6ccc3[nH]6)C=C5)C=C4)c(F)c2F)[C@H](O)[C@@H](O)[C@@H]1O` (stereo partly specified), for which, in series [1], the Activity entry was “Non-Toxic”. Also, the result in the series filed under Rattus norvegicus, in the series on U-251 and in the series on HeLa was Active. In addition, in series [2], the log partition coefficient (logP) was 6.05. Also, the Drug uptake result in series [3] was “Active”.
`OCCOc1c(F)c(F)c(-c2c3nc(c(-c4c(F)c(F)c(F)c(F)c4F)c4ccc([nH]4)c(-c4c(F)c(F)c(OCCO)c(F)c4F)c4nc(c(-c5c(F)c(F)c(F)c(F)c5F)c5ccc2[nH]5)C=C4)C=C3)c(F)c1F`: in series [4], the lipophilicity (logP) is 6.5.
For `OC[C@H]1OC(O)[C@H](Sc2c(F)c(F)c(-c3c4nc(c(-c5c(F)c(F)c(F)c(F)c5F)c5ccc([nH]5)c(-c5c(F)c(F)c(F)c(F)c5F)c5nc(c(-c6c(F)c(F)c(F)c(F)c6F)c6ccc3[nH]6)C=C5)C=C4)c(F)c2F)[C@@H](O)[C@@H]1O` (stereo partly specified), the Activity entry in series [1] was “Non-Toxic”. Besides, the result in the series filed under Rattus norvegicus, in the series on U-251 and in the series with HeLa was inactive. Also, the lipophilicity (logP) in series [2] is 6.87. Also, the Drug uptake result in series [3] is given as “Active”; in series [5], “Not Active”.
For `OCCOc1c(F)c(F)c(-c2c3nc(c(-c4c(F)c(F)c(OCCO)c(F)c4F)c4ccc([nH]4)c(-c4c(F)c(F)c(F)c(F)c4F)c4nc(c(-c5c(F)c(F)c(F)c(F)c5F)c5ccc2[nH]5)C=C4)C=C3)c(F)c1F`, in series [4], the lipophilicity (logP) was 6.5.
Take `OC[C@H]1OC(O)[C@H](O)[C@@H](O)[C@@H]1Sc1c(F)c(F)c(-c2c3nc(c(-c4c(F)c(F)c(F)c(F)c4F)c4ccc([nH]4)c(-c4c(F)c(F)c(F)c(F)c4F)c4nc(c(-c5c(F)c(F)c(F)c(F)c5F)c5ccc2[nH]5)C=C4)C=C3)c(F)c1F` (stereo partly specified): the Activity entry in series [1] is on record as “Non-Toxic”. Also, the outcome in the series listed under Rattus norvegicus, in the series with U-251 and in the series with HeLa was Active. The compound also had a logP in series [2] of 6.3. For the same compound, the Drug uptake entry is listed as “Active” in series [3] and “Not Active” in series [5].
Regarding `OC[C@H]1OC(O)[C@H](O)[C@@H](Sc2c(F)c(F)c(-c3c4nc(c(-c5c(F)c(F)c(F)c(F)c5F)c5ccc([nH]5)c(-c5c(F)c(F)c(F)c(F)c5F)c5nc(c(-c6c(F)c(F)c(F)c(F)c6F)c6ccc3[nH]6)C=C5)C=C4)c(F)c2F)[C@@H]1O` (stereo partly specified), the Activity result in series [1] is “Non-Toxic”. Besides, the outcome in the series listed under Rattus norvegicus, with U-251 and in the series with HeLa was Active. The compound also yielded a lipophilicity (logP) in series [2] of 6.21. Further, the Drug uptake result in series [3] was “Active”; in series [5] it was “Not Active”.
For the compound `OC1O[C@H](CSc2c(F)c(F)c(-c3c4nc(c(-c5c(F)c(F)c(F)c(F)c5F)c5ccc([nH]5)c(-c5c(F)c(F)c(F)c(F)c5F)c5nc(c(-c6c(F)c(F)c(F)c(F)c6F)c6ccc3[nH]6)C=C5)C=C4)c(F)c2F)[C@@H](O)[C@H](O)[C@H]1O` (stereo partly specified), the Activity entry in series [1] is reported as “Non-Toxic”. For the same compound, the outcome in the series listed under Rattus norvegicus, in the series with U-251 and in the series on HeLa was Active. This compound yielded a lipophilicity (logP) in series [2] of 6.5. In addition, the Drug uptake result in series [3] was “Active”.
Turning to `OCCOc1c(F)c(F)c(-c2c3nc(c(-c4c(F)c(F)c(OCCO)c(F)c4F)c4ccc([nH]4)c(-c4c(F)c(F)c(OCCO)c(F)c4F)c4nc(c(-c5c(F)c(F)c(F)c(F)c5F)c5ccc2[nH]5)C=C4)C=C3)c(F)c1F`, in series [4], the logP came to 5.4.
